Compound activity from PubChem.
The list is not random: actives were taken first. Their share in the collection is about 2%.
Lipid droplet = modulators of hepatic lipid droplet formation; AML12 mouse hepatocytes, oleate lipid droplets, BODIPY imaging; inhibition, % at 6.5 µM; 240,000 tested, 0.4% active;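 active = lipid droplet intensity inhibited by at least 50%, with more than 500 cells counted; inconclusive = wells with under 300 cells, treated as cytotoxic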
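Test system: AML12 mouse liver cells; schedule: overnight exposure; technique: high-content imaging of BODIPY-stained droplets and DAPI nuclei; read-out: % inhibition of corrected integrated BODIPY droplet signal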
TAG inh = reduces triacylglycerol accumulation in H9c2 cells. Nile Red lipid (TAG) fluorescence; cells loaded with 200 µM oleic acid. inhibition, % at 12.5 µM. 230,000 tested, 0.66% active;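 active = pattern-corrected inhibition of lipid staining of at least 50% with the nuclear-stain viability signal not falling by more than 50%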
NTR1 ag = activates human neurotensin receptor 1; 330,000 tested, 0.17% active; NTR1-U2OS beta-arrestin-GFP spot imaging, agonist mode; activation, % at 20 µM; P30989;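 active = activation at or above 40% of the spot to cytoplasm intensity ratio, with at least 20 cells analyzed; inconclusive = wells under 20 cells, flagged as cytotoxic or low count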
B2AR ag = agonists of human beta-2 adrenergic receptor inducing internalization; AID 504454; Am2.2-beta2AR cells, FAP receptor internalization, flow cytometry; 340,000 tested, 0.43% active; response, % (no concentration beside the values); P07550;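 active = response above a set limit, near 3 SD of response in nonfluorescent compounds, cut at about 42% in these data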
Arr AP2 block = human beta-arrestin and AP2 interaction inhibition; FITC-arrestin peptide / GST-AP2 beads, flow cytometry; AP2 beta2 appendage carries R879A mutation; AID 504490; 340,000 tested, 0.31% active; inhibition, % at 10 µM;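 active = inhibition above a set limit, near 3 SD of compounds lacking own fluorescence, cut at about 54% in these data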
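System: GST-AP2 R879A glutathione beads. Medium: PBS with 0.05% Tween 20 and 0.1% BSA. Also added: FITC-arrestin peptide, 50 nM. Incubation: 12 min plus 1 h, RT. Measured by: high-throughput flow cytometry of beads, ex 488, em 535 nm. Evaluation: percent drop in bead-associated FITC signal.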
GRK2 aptamer HTS = inhibitors of human GRK2 displacing RNA aptamer; P25098; inhibition of aptamer binding, % at 10 µM; 330,000 tested, 0.59% active; bead flow cytometry, FAM-aptamer displacement from GRK2; AID 488847;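 active = inhibition of aptamer binding above 40%, roughly 3 SD of noise, on plates passing a quality check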;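 note: median bead fluorescence of bound FAM aptamer so fluorescent compounds give negative values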
Target sequence (P25098 whole entry, looked up): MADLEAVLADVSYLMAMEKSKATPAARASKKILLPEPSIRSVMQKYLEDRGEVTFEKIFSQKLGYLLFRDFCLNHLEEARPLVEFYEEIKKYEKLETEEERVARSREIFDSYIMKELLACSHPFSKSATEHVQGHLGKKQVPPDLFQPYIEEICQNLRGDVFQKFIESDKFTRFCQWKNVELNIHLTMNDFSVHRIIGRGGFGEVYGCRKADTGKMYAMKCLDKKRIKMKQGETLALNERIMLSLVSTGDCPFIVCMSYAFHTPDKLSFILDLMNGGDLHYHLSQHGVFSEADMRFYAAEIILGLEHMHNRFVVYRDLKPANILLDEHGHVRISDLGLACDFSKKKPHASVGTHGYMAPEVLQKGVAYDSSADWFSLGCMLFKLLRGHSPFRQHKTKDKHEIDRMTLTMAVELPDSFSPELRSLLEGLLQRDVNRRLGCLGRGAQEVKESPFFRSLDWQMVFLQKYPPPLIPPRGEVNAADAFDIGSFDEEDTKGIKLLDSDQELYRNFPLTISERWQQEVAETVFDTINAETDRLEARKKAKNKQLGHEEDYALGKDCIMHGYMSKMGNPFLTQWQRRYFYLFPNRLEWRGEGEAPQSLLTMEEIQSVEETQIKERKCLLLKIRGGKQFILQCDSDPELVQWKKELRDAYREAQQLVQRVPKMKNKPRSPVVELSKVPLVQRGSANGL
A number is an active result.

What do the screens show for `O=C(CCC(=O)Nc1ccc(Cl)cc1Cl)N/N=C/c1ccc([N+](=O)[O-])o1`?
Lipid droplet: inactive; NTR1 ag: inactive; GRK2 aptamer HTS: inactive

How did Cc1ccccc1NC(=S)NCc1ccc2c(c1)cc(C)n2C do in these assays?
Lipid droplet: inactive; TAG inh: inactive; NTR1 ag: inactive; B2AR ag: 52.2; Arr AP2 block: inactive; GRK2 aptamer HTS: inactive

How did COC(=O)c1ccc(C(=O)N=c2sccn2C)cc1 do in these assays?
Lipid droplet: inactive; NTR1 ag: inactive; B2AR ag: inactive; Arr AP2 block: inactive; GRK2 aptamer HTS: inactive

How did O=C(CCCOc1ccc(Br)cc1)Nc1nnc(C2CC2)s1 do in these assays?
TAG inh: inactive; NTR1 ag: inactive; B2AR ag: inactive; Arr AP2 block: inactive; GRK2 aptamer HTS: inactive

How did C=CCC[C@H](Cc1ccc(F)cc1)C(=O)OC[C@@H](Cc1c[nH]c2ccccc12)NC(=O)[C@H](CC=C)CC(=O)N(CCO)Cc1ccccc1 do in these assays?
TAG inh: 57; NTR1 ag: inactive; B2AR ag: inactive; Arr AP2 block: inactive; GRK2 aptamer HTS: inactive

Results for O=Nc1c2cc3ccccc3[nH]c-2c2ccccc12 ?
TAG inh: inactive; B2AR ag: inactive; Arr AP2 block: inactive

How did COc1ccc(NC(=O)C(C)Sc2nnc3c4c(nc(-c5ccc(OC)cc5)n23)CC(C)(C)OC4)cc1 (configuration not stated) do in these assays?
Lipid droplet: 51.7; NTR1 ag: inactive; B2AR ag: inactive; Arr AP2 block: inactive; GRK2 aptamer HTS: inactive

How did CSc1ccccc1NC(=O)COC(=O)/C=C/c1ccco1 do in these assays?
TAG inh: inactive; NTR1 ag: inactive; B2AR ag: inactive; Arr AP2 block: inactive; GRK2 aptamer HTS: 41

Results for COc1ccc(OC)c(NC(=O)c2ccc(S(=O)(=O)N3CCOCC3)cc2)c1 ?
Lipid droplet: inactive; NTR1 ag: inactive; B2AR ag: inactive; Arr AP2 block: inactive; GRK2 aptamer HTS: inactive

Results for O=C(c1cnn2c1NC(c1ccc(Br)cc1)CC2C(F)(F)F)N1CCN2CCCC2C1 (configuration not stated) ?
NTR1 ag: inactive; B2AR ag: inactive; Arr AP2 block: inactive; GRK2 aptamer HTS: inactive

Results for Cc1ccc(C2N(c3ccc(Cl)cc3)C(=O)N3CCCN23)cc1 (configuration not stated) ?
Lipid droplet: inactive; TAG inh: inactive; NTR1 ag: inactive; B2AR ag: inactive; Arr AP2 block: inactive; GRK2 aptamer HTS: inactive

Results for N#Cc1cc(Oc2ccc3ccccc3c2)c(-n2nnc3ccccc32)cc1C#N ?
Lipid droplet: inactive; NTR1 ag: inactive; B2AR ag: 48; Arr AP2 block: inactive; GRK2 aptamer HTS: inactive

How did COc1ccc(-c2c(O)c(C#N)c(-c3ccccc3)n(-c3ccc(OC)cc3)c2=O)cc1 do in these assays?
Lipid droplet: inactive; NTR1 ag: inactive; B2AR ag: inactive; Arr AP2 block: inactive; GRK2 aptamer HTS: 97

Results for O=C(NNC(=O)c1ccccc1F)c1ccc(Cl)c(S(=O)(=O)N2CCOCC2)c1 ?
TAG inh: inactive; NTR1 ag: inactive; B2AR ag: inactive; Arr AP2 block: inactive; GRK2 aptamer HTS: inactive

How did O=c1oc2c(O)c(O)cc3c(=O)oc4c(O)c(O)cc1c4c23 do in these assays?
Lipid droplet: inactive; TAG inh: inactive; B2AR ag: inactive; Arr AP2 block: inactive; GRK2 aptamer HTS: 84

Results for O=C(COC(=O)/C=C/c1ccco1)Nc1ncc(C(F)(F)F)cc1Cl ?
Lipid droplet: inactive; NTR1 ag: inactive; B2AR ag: inactive; Arr AP2 block: inactive; GRK2 aptamer HTS: 52

How did Oc1ccccc1C(Nc1nccs1)c1ccc2cccnc2c1O (configuration not stated) do in these assays?
Lipid droplet: inactive; TAG inh: 52.0; NTR1 ag: inactive; B2AR ag: inactive; Arr AP2 block: inactive; GRK2 aptamer HTS: inactive

What do the screens show for `O=C(C[C@H]1C[C@H](C(=O)N2CCCCC2)[C@@]2(CCc3ccccc3)c3[nH]c4cc(-c5ccco5)ccc4c3CCN2C1=O)NCc1cccc(C(F)(F)F)c1`?
TAG inh: 58; NTR1 ag: inactive; B2AR ag: inactive; Arr AP2 block: inactive; GRK2 aptamer HTS: inactive

Results for CON(C)C(=O)/C=C/c1ccc([B-](F)(F)F)cc1 ?
TAG inh: inactive; B2AR ag: inactive; Arr AP2 block: inactive
